Consider 16 compounds from ChEMBL document CHEMBL1138739, “Synthesis, nicotinic acetylcholine receptor binding, and antinociceptive properties of 2'-fluoro-3'-(substituted phenyl)deschloroepibatidine analogues. Novel nicotinic antagonist” (J Med Chem, 2004).

Activity calls are given as the source filed them.

For assay [1], the species on record is Mus musculus. As to the kind of experiment: Antinociceptive response was determined in mice using tail flick method. In kind it is functional. In outline:
(§1)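 Mice; epibatidine analogues given i.t., tail-flick (D'Amour–Smith) latency read 5 min later. Baseline 2–4 s, 10 s cutoff. %MPE = [(test − control)/(10 − control)] × 100. Eight to twelve mice per dose, at least four doses for dose–response; ED50 with confidence limits, or percent effect at a single dose.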

Assay [2] is filed under the species Mus musculus. As to the kind of experiment: Antinociceptive response was determined in mice using hot plate flick method. In kind it is functional. In outline:
(§2)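 Mice, 8 per dose, given analogues sc and placed on a 55.0 °C hot plate 5 min later. Two control latencies at least 10 min apart, normally 8–12 s. Endpoint is paw lick or jump. %MPE = [(test − control)/(40 − control)] × 100. ED50 with confidence limits, or percent effect at a single dose.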

The species named for assay [3] is Mus musculus. Kind of assay: Antinociceptive response was determined in mice using spontaneous activity method. The assay is classed as functional. In outline:
(§3)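 Mice given 0.9% saline or analogue sc and put in individual photocell activity cages 5 min later. Beam interruptions counted over the next 10 min. ED50 with confidence limits, or percent effect at a single dose.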

In assay [4] the test system is Mus musculus. Kind of assay: Antinociceptive response was determined in mice at a dose of 10 mg/kg using hot plate flick method. In kind it is functional. In a few lines: as §2
Assay [5] concerns the target Neuronal acetylcholine receptor; alpha4/beta2 (Rattus norvegicus, UniProt P09483+P12390). Kind of assay: Inhibition of alpha beta[3H]epibatidine binding to Nicotinic acetylcholine receptor alpha4-beta2 of rat cerebral cortex. In kind it is tissue-based.
The test system of assay [6] is Mus musculus. As to the kind of experiment: Antinociceptive response was determined in mice at a dose 10 mg/kg using tail flick method. In kind it is functional. In a few lines: as §1
Assay [7] concerns Mus musculus. As to the kind of experiment: Antinociceptive response was determined in mice at a dose of 10 mg/kg using hypothermia method. The assay is classed as functional. In a few lines: (§4)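 Rectal temperature in mice by thermistor probe inserted 24 mm, read just before and at several times after sc saline or analogue. ED50 with confidence limits, or change at a single dose.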

For assay [8], the system named is Mus musculus. Kind of assay: Percent effect on the body temperature was measured at a dose of 10 mg/kg. In kind it is functional.
In assay [9] the test system is Mus musculus. Kind of assay: Percent effect on the body temperature was measured at a dose of 1 mg/kg. In kind it is functional.
The species entered for assay [10] is Mus musculus. Kind of assay: Antinociceptive response was determined in mice using hypothermia method. In kind it is functional. In a few lines: as §4
The subject of assay [11] is Mus musculus. As to the kind of experiment: Antinociceptive response was determined in mice at a dose of 10 mg/kg using spontaneous activity method. In kind it is functional. In a few lines: as §3
Assay [12] deals with Neuronal acetylcholine receptor subunit alpha-7 (Rattus norvegicus, UniProt Q05941). As to the kind of experiment: Inhibition of [125I]-iodo-MLA binding to Nicotinic acetylcholine receptor alpha-7 of rat cerebral cortex. The assay is classed as tissue-based.
The test system of assay [13] is Mus musculus. As to the kind of experiment: Antinociceptive response was determined in mice at a dose 15 mg/kg using tail flick method. In kind it is functional. In a few lines:
as §1
(Thermal pain tests record how soon the animal reacts.)

The test system of assay [14] is Mus musculus. Kind of assay: Percent effect on the body temperature was measured at a dose of 5 mg/kg. The assay is classed as functional.
Assay [15] relates to Mus musculus. As to the kind of experiment: Antinociceptive response was determined in mice at a dose of 1 mg/kg using hot plate flick method. The assay is classed as functional.
For assay [16], the system named is Mus musculus. As to the kind of experiment: Antinociceptive response was determined in mice at a dose of 15 mg/kg using hot plate flick method. The assay is classed as functional. In a few lines: as §2

Neuronal acetylcholine receptor; alpha4/beta2, sequence (P09483 whole entry): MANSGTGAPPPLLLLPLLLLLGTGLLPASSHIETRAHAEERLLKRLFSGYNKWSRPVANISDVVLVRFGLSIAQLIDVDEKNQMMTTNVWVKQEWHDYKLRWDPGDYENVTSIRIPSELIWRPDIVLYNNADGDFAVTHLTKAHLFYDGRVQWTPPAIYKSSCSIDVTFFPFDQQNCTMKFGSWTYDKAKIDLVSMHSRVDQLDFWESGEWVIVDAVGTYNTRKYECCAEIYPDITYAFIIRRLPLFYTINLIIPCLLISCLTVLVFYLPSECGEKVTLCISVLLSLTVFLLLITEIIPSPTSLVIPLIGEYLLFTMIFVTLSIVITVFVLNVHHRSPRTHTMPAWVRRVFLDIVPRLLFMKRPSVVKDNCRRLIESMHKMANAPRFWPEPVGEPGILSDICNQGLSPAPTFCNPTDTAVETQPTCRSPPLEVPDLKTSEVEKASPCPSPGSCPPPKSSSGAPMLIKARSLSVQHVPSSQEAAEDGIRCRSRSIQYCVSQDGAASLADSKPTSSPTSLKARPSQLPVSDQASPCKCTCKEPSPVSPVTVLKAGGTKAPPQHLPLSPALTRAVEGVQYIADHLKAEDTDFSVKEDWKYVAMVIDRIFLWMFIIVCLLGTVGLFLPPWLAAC
Neuronal acetylcholine receptor; alpha4/beta2, sequence (P12390 whole entry): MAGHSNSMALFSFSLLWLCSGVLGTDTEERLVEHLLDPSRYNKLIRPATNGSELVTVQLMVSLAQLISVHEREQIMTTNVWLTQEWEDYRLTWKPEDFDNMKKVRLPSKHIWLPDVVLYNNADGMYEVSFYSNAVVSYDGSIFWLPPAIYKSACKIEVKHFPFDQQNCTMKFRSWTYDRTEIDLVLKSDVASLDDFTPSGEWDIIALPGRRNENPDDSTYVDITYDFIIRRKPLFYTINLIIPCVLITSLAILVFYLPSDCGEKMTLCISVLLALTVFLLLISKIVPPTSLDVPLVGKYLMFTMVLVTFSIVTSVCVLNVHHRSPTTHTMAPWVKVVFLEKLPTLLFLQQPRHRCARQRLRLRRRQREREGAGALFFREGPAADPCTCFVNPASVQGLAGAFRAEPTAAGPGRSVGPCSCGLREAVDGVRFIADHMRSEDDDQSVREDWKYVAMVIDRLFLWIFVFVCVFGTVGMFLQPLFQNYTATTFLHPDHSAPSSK
Neuronal acetylcholine receptor subunit alpha-7, sequence (Q05941 whole entry): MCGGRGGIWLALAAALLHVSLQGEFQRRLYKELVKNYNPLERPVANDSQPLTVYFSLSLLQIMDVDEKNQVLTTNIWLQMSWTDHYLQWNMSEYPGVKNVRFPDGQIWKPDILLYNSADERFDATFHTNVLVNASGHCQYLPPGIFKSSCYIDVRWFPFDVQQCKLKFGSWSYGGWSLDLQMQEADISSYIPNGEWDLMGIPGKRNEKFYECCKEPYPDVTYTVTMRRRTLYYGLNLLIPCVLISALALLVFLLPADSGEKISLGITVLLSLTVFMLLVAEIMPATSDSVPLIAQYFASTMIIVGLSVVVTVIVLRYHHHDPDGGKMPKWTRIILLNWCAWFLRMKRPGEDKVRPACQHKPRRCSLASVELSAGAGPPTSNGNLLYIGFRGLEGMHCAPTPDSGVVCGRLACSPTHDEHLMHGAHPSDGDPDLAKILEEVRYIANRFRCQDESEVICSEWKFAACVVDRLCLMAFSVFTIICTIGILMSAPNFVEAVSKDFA

Usually ED50 stands for the dose that gives a 50% effect, or the effect in half of the subjects. A word on the Ki: it is a dissociation constant, usually derived from enzyme kinetics or from competition with a known ligand. A low value points to higher affinity. Consider `COc1cccc(-c2cc(C3CC4CCC3N4)cnc2F)c1` (centres undefined), for which the AD50 turned out to be 0.008 mg/kg in [1] and 2 mg/kg in assay [2]. The figures for the 50% effective dose (ED50) in assay [3] and in assay [4] were 6 mg/kg and 8 mg/kg, respectively. This compound also showed a Ki in assay [5] of 0.12 nM. Besides, the Response in assay [6] and in [7] was 0% throughout. Besides, the Body temperature in [8] was found to be 0%.

Take `Fc1ccc(-c2cc(C3CC4CCC3N4)cnc2F)cc1` (centres undefined): the Body temperature entry in [9] was “inactive”. The AD50 in [1] was 0.0005 mg/kg; in assay [2] it was 0.23 mg/kg. For the same compound, the 50% effective dose (ED50) in assay [3] worked out at 2 mg/kg; in [4], 15 mg/kg. Also, the Ki in [5] came to 0.02 nM. In addition, the Response in assay [6] turned out to be 2%; in assay [7], 10%.

Consider `Clc1ccc([C@H]2C[C@@H]3CC[C@H]2N3)cn1` [(-)-EPIBATIDINE], for which the ED50 in assay [1] was determined as 0.004 mg/kg; in [10], 0.001 mg/kg; in [2], 0.004 mg/kg.

Take `Fc1ncc(C2CC3CCC2N3)cc1-c1ccc(Cl)cc1` (centres undefined): the AD50 in assay [1] came to 0.0003 mg/kg; in [2], 0.26 mg/kg. This compound yielded a median effective dose (ED50) in assay [4] of 7 mg/kg. This compound showed a Ki in [5] of 0.04 nM. Besides, the Response in assay [6] is given as 2%; in [7] it was 0%; in assay [11] it was 50%. Besides, the Body temperature in assay [8] was 0%.

Regarding `Fc1ncc(C2CC3CCC2N3)cc1-c1ccccc1` (stereo in doubt; (-)-5a), the results for the Ki in assay [12] and in assay [5] were greater than 2000 nM and 0.26 nM, respectively. The AD50 in assay [1] was 0.08 mg/kg; in assay [2], 0.7 mg/kg. Moreover, the 50% effect level in assay [4] (ED50) was put at a dose of 10 mg/kg. Also, the Response in [13] is 5%; in assay [7] (10 mg/kg), -0.8%.

For the compound `O=[N+]([O-])c1cccc(-c2cc(C3CC4CCC3N4)cnc2F)c1` (centres undefined), the Body temperature in [14] is reported as 5%. The results for the AD50 in assay [1] and in assay [2] were 0.0005 mg/kg and 0.13 mg/kg, respectively. In addition, the results for the median effective dose (ED50) in assay [3] and in assay [4] were 6.5 mg/kg and 20 mg/kg, respectively. This compound also gave a Ki in assay [5] of 0.05 nM. Also, the Response in [6] came to 3%; in assay [7], 0%.

In turn, `Nc1cccc(-c2cc(C3CC4CCC3N4)cnc2F)c1` (centres undefined) showed a Body temperature in [14] of 5%. Moreover, the AD50 in [1] was 0.009 mg/kg; in [2], 0.82 mg/kg. The median effective dose (ED50) came out at 8.5 mg/kg in assay [3] and 4 mg/kg in assay [4]. The affinity in assay [5] corresponds to a Ki of 0.16 nM. In addition, the Response worked out at 1% in assay [6] and 0% in assay [7].

As for `Fc1cccc(-c2cc(C3CC4CCC3N4)cnc2F)c1` (centres undefined), the Body temperature in [9] is recorded as 0%. For the same compound, the figures for the AD50 in [1] and in [15] were 0.005 mg/kg and 20 mg/kg, respectively. The ED50 in [1] is 3.5 mg/kg; in assay [10] it was 1.8 mg/kg; in assay [2], 3.3 mg/kg; in [3], 0.36 mg/kg.

Compound `Fc1ccc(C2CC3CCC2N3)cn1` (centres undefined) displayed a Ki in [5] of 0.02 nM.

The compound `Nc1ccc(-c2cc(C3CC4CCC3N4)cnc2F)cc1` (centres undefined) registered a Body temperature in assay [14] of 0%. In addition, the AD50 stood at 0.005 mg/kg in assay [1] and 1.8 mg/kg in assay [2]. For the same compound, the ED50 in assay [3] was found to be 6 mg/kg; in [4] it was 10 mg/kg. In addition, the Ki in [5] worked out at 0.09 nM. Moreover, the values for the Response in assay [6] and in [7] were 2% and 0%, respectively.

As for `COc1ccc(-c2cc(C3CC4CCC3N4)cnc2F)cc1` (centres undefined), in assay [9], the Body temperature was 10%. The AD50 came out at 0.05 mg/kg in [1] and 0.52 mg/kg in [2]. In addition, the median effective dose (ED50) in assay [3] turned out to be 3.6 mg/kg; in assay [4], 16 mg/kg. Moreover, in assay [5], the inhibition constant Ki was determined as 0.06 nM. Moreover, the Response in assay [6] is given as 2%; in assay [7], 0%.

In assay [9], `O=[N+]([O-])c1ccc(-c2cc(C3CC4CCC3N4)cnc2F)cc1` (centres undefined) gave a Body temperature of 0%. The AD50 in assay [1] was 0.003 mg/kg; in [2], 0.12 mg/kg. This compound also came in with an ED50 in assay [3] of 0.22 mg/kg. Also, the Response in assay [6] worked out at 5%.

Consider `Fc1ncc(C2CC3CCC2N3)cc1-c1ccccc1` (single isomer, unassigned; (+)), for which the inhibitory constant (Ki) in assay [12] is greater than 2000 nM. Further, the AD50 in assay [1] came out at 1 mg/kg; in [2], 2.4 mg/kg. The compound also registered an ED50 in assay [16] (dose 15 mg/kg) of 8 mg/kg. The Response was 7% in [13] and -0.4% in assay [7] (10 mg/kg).

As for `CN1CCC[C@H]1c1cccnc1` [NICOTINE], the ED50 in [1] worked out at 1.3 mg/kg; in assay [10], 1 mg/kg; in assay [2] it was 0.65 mg/kg; in assay [3], 0.5 mg/kg.

Regarding `Fc1ncc(C2CC3CCC2N3)cc1-c1ccccc1` (racemic), the Ki in [12] was greater than 2000 nM. Moreover, the AD50 in assay [1] came out at 0.5 mg/kg; in assay [2] it was 1.2 mg/kg. Moreover, the ED50 is 4.7 mg/kg in assay [3] and 4 mg/kg in [16] (Mus musculus, read-out: ED50). Further, the results for the Response in [13] and in assay [7] (10 mg/kg) were 3% and -0.5%, respectively.

As for `Fc1ncc(C2CC3CCC2N3)cc1-c1cccc(Cl)c1` (centres undefined), the figures for the AD50 in [1] and in assay [2] were 0.01 mg/kg and 0.45 mg/kg, respectively. In addition, in assay [4], it took a dose of 14 mg/kg to reach the 50% effect level (ED50). Moreover, the affinity in assay [5], expressed as Ki, was 0.07 nM. The Response in assay [6] is 3%; in assay [7], 0%; in assay [11], 15%. The compound also had a Body temperature in assay [8] of 0%.
